This is an account of results in ChEMBL document CHEMBL4382197, “Discovery of QCA570 as an Exceptionally Potent and Efficacious Proteolysis Targeting Chimera (PROTAC) Degrader of the Bromodomain and Extra-Terminal (BET) Proteins Capable of Inducing Complete and Durable Tumor Regression” (J Med Chem, 2018).

Experiment [1] concerns the target Bromodomain-containing protein 4 (Homo sapiens, UniProt O60885).
Experiment [2] concerns RS4-11. Kind of experiment: Growth inhibition of human RS4:11 cells after 96 hrs by CCK8 assay. The note with it: RS4-11, 96 h. The format is functional, cell-based.
Experiment [3] relates to MV4-11. Kind of experiment: Growth inhibition of human MV4-11 cells after 96 hrs by CCK8 assay. The class given is functional, cell-based. The conditions noted are these: MV4-11, 96 h.
Experiment [4] concerns MOLM-13. Kind of experiment: Growth inhibition of human MOLM13 cells after 96 hrs by CCK8 assay. The note with it: MOLM-13, 96 h. The format is functional, cell-based.
Experiment [5] has as its target T1, Protein cereblon/Bromodomain-containing protein 2/Cullin-4A (Homo sapiens) (UniProt P25440+Q96SW2+Q13619). As to the kind of experiment: Protac activity at cereblon/cullin 4A/BRD2 in human RS4:11 cells assessed as BRD2 degradation at 0.1 nM after 3 hrs by Western blot analysis. The format is cell-based. (In western blotting, separated proteins are transferred to a membrane and probed.)

In experiment [6] the target is T2, Protein cereblon/Bromodomain-containing protein 3/Cullin-4A (Homo sapiens) (UniProt Q15059+Q96SW2+Q13619). As to the kind of experiment: Protac activity at cereblon/cullin 4A/BRD3 in human RS4:11 cells in assessed as BRD3 degradation at 0.1 nM after 3 hrs by Western blot analysis. The class given is cell-based.
Experiment [7] concerns the target T3, Protein cereblon/Bromodomain-containing protein 4/Cullin-4A (Homo sapiens) (UniProt O60885+Q96SW2+Q13619). Kind of experiment: Protac activity at cereblon/cullin 4A/BRD4 in human RS4:11 cells assessed as BRD4 degradation at 0.1 nM after 3 hrs by Western blot analysis. The class given is cell-based.
The test system of experiment [8] is RS4-11. Kind of experiment: Induction of apoptosis in human RS4:11 cells assessed as PARP cleavage at 0.1 to 10 nM after 24 hrs by Western blot analysis. The class given is functional, cell-based. In a few lines: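 Cells (1.5–2×10^6/well) were treated for 24 h, washed in cold PBS and lysed in RIPA with protease inhibitors. 20 µg lysate was run on 4–20% or 4–12% gels and transferred to PVDF. Blots were probed for cleaved PARP and cleaved caspase 3, with GAPDH as loading control. Detection by ECL.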

For experiment [9], the system named is RS4-11. Kind of experiment: Induction of apoptosis in human RS4:11 cells assessed as PARP cleavage at 10 uM after 24 hrs by Western blot analysis. The format is functional, cell-based.
Experiment [10] concerns the target T2, Protein cereblon/Bromodomain-containing protein 3/Cullin-4A (Homo sapiens). As to the kind of experiment: Protac activity at cereblon/cullin 4A/BRD3 in human RS4:11 cells assessed as BRD3 degradation at 1 to 10 uM after 3 to 24 hrs by Western blot analysis. The class given is cell-based. The gist of the method: (§1)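 Cells are used within two months of thawing. […] 1.5–2×10^6 cells/well are treated for 3 h or 24 h, then lysed in RIPA with protease inhibitors. 20 µg lysate is blotted to PVDF and probed with rabbit polyclonal anti-BRD2 or anti-BRD3. GAPDH is the loading control, detected by ECL.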

For experiment [11] the target is unchanged. As to the kind of experiment: Protac activity at cereblon/cullin 4A/BRD3 in human MV4-11 cells assessed as BRD3 degradation at 1 to 10 uM after 3 to 24 hrs by Western blot analysis. The format is cell-based. The gist of the method: as §1
For experiment [12], the target named is Protein cereblon/Bromodomain-containing protein 4/Bromodomain-containing protein 3/Bromodomain-containing protein 2 (Homo sapiens) (UniProt P25440+O60885+Q15059+Q96SW2). As to the kind of experiment: Protac activity at cereblon/cullin 4A/BET in human RS4:11 cells assessed as reduction in c-myc protein levels at 0.1 nM after 3 hrs by Western blot analysis. The format is cell-based.

Experiment [13] concerns the target T1, Protein cereblon/Bromodomain-containing protein 2/Cullin-4A (Homo sapiens). Kind of experiment: Protac activity at cereblon/cullin 4A/BRD2 in human RS4:11 cells assessed as induction of BRD2 degradation at 0.1 to 1 uM after 3 to 24 hrs by Western blot analysis. The format is cell-based.
The target of experiment [14] is T2, Protein cereblon/Bromodomain-containing protein 3/Cullin-4A (Homo sapiens). Kind of experiment: Protac activity at cereblon/cullin 4A/BRD3 in human RS4:11 cells in assessed as BRD3 degradation at 0.1 to 1 uM after 3 to 24 hrs by Western blot analysis. The class given is cell-based.
Experiment [15] concerns the target T3, Protein cereblon/Bromodomain-containing protein 4/Cullin-4A (Homo sapiens). Kind of experiment: Protac activity at cereblon/cullin 4A/BRD4 in human RS4:11 cells assessed as BRD4 degradation at 0.1 to 1 uM after 3 to 24 hrs by Western blot analysis. The format is cell-based.
The target in experiment [16] is T1, Protein cereblon/Bromodomain-containing protein 2/Cullin-4A (Homo sapiens). Kind of experiment: Protac activity at cereblon/cullin 4A/BRD2 in human RS4:11 cells assessed as BRD2 degradation by Western blot analysis. The class given is cell-based.
In experiment [17] the target is T2, Protein cereblon/Bromodomain-containing protein 3/Cullin-4A (Homo sapiens). Kind of experiment: Protac activity at cereblon/cullin 4A/BRD3 in human RS4:11 cells in assessed as BRD3 degradation by Western blot analysis. The format is cell-based.
Experiment [18] concerns the target T3, Protein cereblon/Bromodomain-containing protein 4/Cullin-4A (Homo sapiens). As to the kind of experiment: Protac activity at cereblon/cullin 4A/BRD4 in human RS4:11 cells assessed as BRD4 degradation by Western blot analysis. The class given is cell-based.

Each structure is given as a SMILES string. Active and inactive are the calls of the source. No cut-off for these calls is given here.

T1 sequence (P25440 whole entry, looked up): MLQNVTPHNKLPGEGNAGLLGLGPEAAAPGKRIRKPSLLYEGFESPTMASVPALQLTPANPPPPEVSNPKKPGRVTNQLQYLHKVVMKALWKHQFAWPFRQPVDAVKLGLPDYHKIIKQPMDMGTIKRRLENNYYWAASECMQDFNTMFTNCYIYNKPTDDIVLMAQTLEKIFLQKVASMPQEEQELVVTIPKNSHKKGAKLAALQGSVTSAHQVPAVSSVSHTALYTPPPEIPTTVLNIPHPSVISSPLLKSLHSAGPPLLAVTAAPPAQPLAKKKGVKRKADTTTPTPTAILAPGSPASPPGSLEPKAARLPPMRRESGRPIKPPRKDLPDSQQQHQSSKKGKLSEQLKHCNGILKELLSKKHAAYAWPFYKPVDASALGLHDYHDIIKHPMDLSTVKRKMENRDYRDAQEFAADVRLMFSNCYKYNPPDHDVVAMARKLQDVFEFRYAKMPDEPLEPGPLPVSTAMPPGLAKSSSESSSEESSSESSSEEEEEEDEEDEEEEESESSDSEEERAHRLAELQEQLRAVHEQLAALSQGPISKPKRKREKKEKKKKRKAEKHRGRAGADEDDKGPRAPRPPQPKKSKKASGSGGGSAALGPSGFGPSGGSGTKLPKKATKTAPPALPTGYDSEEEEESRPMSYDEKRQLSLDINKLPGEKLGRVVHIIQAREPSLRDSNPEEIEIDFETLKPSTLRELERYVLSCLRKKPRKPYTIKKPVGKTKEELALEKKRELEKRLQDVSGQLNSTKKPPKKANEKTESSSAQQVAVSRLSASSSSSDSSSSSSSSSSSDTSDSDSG
T1 sequence (Q13619 whole entry, looked up): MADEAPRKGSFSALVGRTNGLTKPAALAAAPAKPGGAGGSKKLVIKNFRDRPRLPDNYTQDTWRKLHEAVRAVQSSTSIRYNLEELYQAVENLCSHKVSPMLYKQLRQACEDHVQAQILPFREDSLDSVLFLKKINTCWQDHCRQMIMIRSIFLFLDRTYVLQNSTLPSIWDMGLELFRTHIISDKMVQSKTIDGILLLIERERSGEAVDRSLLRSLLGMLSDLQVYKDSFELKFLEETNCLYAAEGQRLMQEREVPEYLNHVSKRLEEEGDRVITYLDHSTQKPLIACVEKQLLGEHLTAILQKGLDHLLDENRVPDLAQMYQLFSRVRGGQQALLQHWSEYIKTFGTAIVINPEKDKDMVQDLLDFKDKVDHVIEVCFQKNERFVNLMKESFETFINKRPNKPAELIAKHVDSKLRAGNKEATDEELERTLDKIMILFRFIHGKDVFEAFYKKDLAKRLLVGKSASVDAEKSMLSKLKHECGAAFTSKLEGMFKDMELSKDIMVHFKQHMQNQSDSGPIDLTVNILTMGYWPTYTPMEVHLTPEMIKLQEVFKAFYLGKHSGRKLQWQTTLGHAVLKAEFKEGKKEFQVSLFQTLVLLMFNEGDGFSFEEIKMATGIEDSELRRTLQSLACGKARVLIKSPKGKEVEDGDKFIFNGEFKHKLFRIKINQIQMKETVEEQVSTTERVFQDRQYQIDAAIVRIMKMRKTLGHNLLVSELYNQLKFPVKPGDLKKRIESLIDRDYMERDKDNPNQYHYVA
T1 sequence (Q96SW2 whole entry, looked up): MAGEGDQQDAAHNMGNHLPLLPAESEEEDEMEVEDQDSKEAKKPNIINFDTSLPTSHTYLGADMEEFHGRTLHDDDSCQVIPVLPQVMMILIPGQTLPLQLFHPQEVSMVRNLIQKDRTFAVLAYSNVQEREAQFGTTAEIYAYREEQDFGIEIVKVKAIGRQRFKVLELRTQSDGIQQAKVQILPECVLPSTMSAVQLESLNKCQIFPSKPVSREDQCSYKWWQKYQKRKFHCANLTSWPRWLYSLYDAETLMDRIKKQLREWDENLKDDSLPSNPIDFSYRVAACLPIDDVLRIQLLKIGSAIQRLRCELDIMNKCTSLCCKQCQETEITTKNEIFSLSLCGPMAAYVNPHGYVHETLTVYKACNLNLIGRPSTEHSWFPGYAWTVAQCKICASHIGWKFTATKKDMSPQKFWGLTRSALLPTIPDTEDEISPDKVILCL
T2 sequence (Q13619 whole entry, looked up): as the sequence (Q13619 whole entry, looked up) above
T2 sequence (Q15059 whole entry, looked up): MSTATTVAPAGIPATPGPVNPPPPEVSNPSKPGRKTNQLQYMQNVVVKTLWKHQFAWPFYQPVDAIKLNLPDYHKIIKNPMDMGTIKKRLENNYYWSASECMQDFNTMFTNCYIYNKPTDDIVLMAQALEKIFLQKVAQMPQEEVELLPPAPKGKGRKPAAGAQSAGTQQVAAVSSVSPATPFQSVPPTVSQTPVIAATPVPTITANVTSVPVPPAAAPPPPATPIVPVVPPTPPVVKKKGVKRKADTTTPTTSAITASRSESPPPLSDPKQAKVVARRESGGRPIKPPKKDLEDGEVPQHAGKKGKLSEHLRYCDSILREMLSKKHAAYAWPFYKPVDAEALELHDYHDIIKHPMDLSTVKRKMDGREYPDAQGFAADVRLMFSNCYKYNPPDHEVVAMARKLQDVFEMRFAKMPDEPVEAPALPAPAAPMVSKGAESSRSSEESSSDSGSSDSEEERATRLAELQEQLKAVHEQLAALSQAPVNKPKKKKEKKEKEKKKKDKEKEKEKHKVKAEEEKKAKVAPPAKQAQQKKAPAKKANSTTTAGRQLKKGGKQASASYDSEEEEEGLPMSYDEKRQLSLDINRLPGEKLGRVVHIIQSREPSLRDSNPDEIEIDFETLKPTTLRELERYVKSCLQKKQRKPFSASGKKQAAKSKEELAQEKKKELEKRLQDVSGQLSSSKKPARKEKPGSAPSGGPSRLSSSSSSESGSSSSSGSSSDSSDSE
T2 sequence (Q96SW2 whole entry, looked up): as the sequence (Q96SW2 whole entry, looked up) above
Sequence of Protein cereblon/Bromodomain-containing protein 4/Bromodomain-containing protein 3/Bromodomain-containing protein 2 (Homo sapiens) (P25440 whole entry, looked up, other chains not shown): as the sequence (P25440 whole entry, looked up) above
Sequence of Protein cereblon/Bromodomain-containing protein 4/Bromodomain-containing protein 3/Bromodomain-containing protein 2 (Homo sapiens) (Q15059 whole entry, looked up, other chains not shown): as the sequence (Q15059 whole entry, looked up) above
Sequence of Protein cereblon/Bromodomain-containing protein 4/Bromodomain-containing protein 3/Bromodomain-containing protein 2 (Homo sapiens) (Q96SW2 whole entry, looked up, other chains not shown): as the sequence (Q96SW2 whole entry, looked up) above

As a reminder, the IC50 is the concentration needed to halve the response being measured. The low end stands for greater potency in that assay, the high end for weaker potency in that assay. In general, Ki refers to a dissociation constant, usually derived from enzyme kinetics or from competition with a known ligand. Read a low Ki as tighter binding. In [1], `Cc1nnc2n1-c1sc(C#N)c(Cc3ccccc3)c1COC2` returned a concentration for half-maximal inhibition (IC50) of 720 nM and a Ki of 250 nM.
Turning to `Cc1nnc2n1Cc1sc(C#Cc3cnn(CCCC#Cc4cccc5c4CN(C4CCC(=O)N(C)C4=O)C5=O)c3)c(Cc3ccccc3)c1OC2` (centres undefined), the values for the 50% inhibitory concentration (IC50) in [2], in experiment [3] and in [4] were 43.7 nM, 25.8 nM and 183 nM, respectively.
As for `Cc1nnc2n1Cc1sc(C#Cc3cnn(CCCNc4cccc5c4C(=O)N(C4CCC(=O)NC4=O)C5=O)c3)c(Cc3ccccc3)c1OC2` (centres undefined), the IC50 in experiment [2] is 0.038 nM; in experiment [3] it was 0.138 nM; in [4] it was 0.56 nM. For the same molecule, the outcome in experiment [5], in experiment [6], in experiment [7] and in experiment [8] was Active.
In the case of `Cc1nnc2n1-c1sc(C#Cc3cnn(C)c3)c(Cc3ccccc3)c1COC2`, the result in experiment [9] and in experiment [10] was Active. Further, the outcome in experiment [11] was inactive.
Take `Cc1nnc2n1Cc1sc(C#Cc3cnn(CCCCNc4cccc5c4C(=O)N(C4CCC(=O)NC4=O)C5=O)c3)c(Cc3ccccc3)c1OC2` (centres undefined): the IC50 in [2] was 0.02 nM; in experiment [3], 0.0654 nM; in experiment [4], 0.19 nM. In addition, the outcome in experiment [5], in [6], in experiment [7], in experiment [12] and in experiment [8] was Active.
`Cc1nnc2n1-c1scc(Cc3ccccc3)c1COC2`: in [1], the IC50 came to 2300 nM and the Ki was 820 nM.
Consider `Cc1nnc2n1Cc1sc(C#Cc3cnn(CCCCNc4cccc5c4CN(C4CCC(=O)NC4=O)C5=O)c3)c(Cc3ccccc3)c1OC2` (centres undefined), for which the IC50 came to 0.0012 nM in experiment [2] and 0.18 nM in experiment [4].
Consider `Cc1nnc2n1Cc1sc(C#Cc3cnn(-c4cccc5c4C(=O)N(C4CCC(=O)NC4=O)C5=O)c3)c(Cc3ccccc3)c1OC2` (centres undefined), for which the IC50 in experiment [2], in experiment [3] and in experiment [4] was above 1000 nM throughout. For the same molecule, the outcome in [13], in experiment [14] and in [15] was inactive.
`Cc1nnc2n1Cc1sc(C#Cc3cnn(CCCNc4cccc5c4CN(C4CCC(=O)NC4=O)C5=O)c3)c(Cc3ccccc3)c1OC2` (centres undefined): the IC50 came out at 0.025 nM in experiment [2], 0.035 nM in [3] and 0.51 nM in experiment [4].
For `Cc1nnc2n1Cc1sc(C#Cc3cnn(CCCC#Cc4cccc5c4C(=O)N(C4CCC(=O)NC4=O)C5=O)c3)c(Cc3ccccc3)c1OC2` (centres undefined) the same measures were 0.39 nM, 0.72 nM and 1.6 nM.
For the molecule `Cc1sc2c(c1C)COCc1nnc(C)n1-2`, in experiment [1], inhibition was half-maximal at 4400 nM (IC50) and the Ki came to 1500 nM.
On to `Cc1nnc2n1Cc1sc(C#Cc3cnn(CCCCCNc4cccc5c4C(=O)N(C4CCC(=O)NC4=O)C5=O)c3)c(Cc3ccccc3)c1OC2` (centres undefined), for which the results for the IC50 in [2], in experiment [3] and in experiment [4] were 0.02 nM, 0.092 nM and 0.19 nM, respectively. Besides, the outcome in experiment [5], in experiment [6], in experiment [7], in experiment [12] and in [8] was Active.
Turning to `Cc1nnc2n1Cc1sc(C#Cc3cnn(CCCCCc4cccc5c4CN(C4CCC(=O)NC4=O)C5=O)c3)c(Cc3ccccc3)c1OC2` (centres undefined), the IC50 turned out to be 0.081 nM in experiment [2], 0.14 nM in experiment [3] and 0.53 nM in [4].
For `Cc1nnc2n1Cc1sc(C#Cc3cnn(CCNc4cccc5c4C(=O)N(C4CCC(=O)NC4=O)C5=O)c3)c(Cc3ccccc3)c1OC2` (centres undefined), the half-inhibitory concentration (IC50) in experiment [2] came out at 0.379 nM; in experiment [3], 0.47 nM; in experiment [4], 2.23 nM. In experiment [8], the result was Active.
As for `Cc1nnc2n1Cc1sc(C#Cc3cnn(COc4cccc5c4C(=O)N(C4CCC(=O)NC4=O)C5=O)c3)c(Cc3ccccc3)c1OC2` (centres undefined), the values for the 50% inhibitory concentration (IC50) in experiment [2], in experiment [3] and in experiment [4] were 20.8 nM, 19.7 nM and 311 nM, respectively. Moreover, the Activity entry in experiment [16], in [17] and in experiment [18] was “Dose-dependent effect” each time.
On to `Cc1nnc2n1-c1sc(C3CCOCC3)c(Cc3ccccc3)c1COC2`, for which, in experiment [1], it took 8100 nM to reach half-maximal inhibition (IC50) and the affinity, expressed as Ki, was 2800 nM.
